The list is not random: actives were taken first. Their share in the collection is about 3%.
KLK7 zymogen act: activates the human kallikrein-7 zymogen | P49862 | purified proKLK7, EDANS-DABCYL substrate fluorescence; 100% is mature enzyme control, 0% vehicle | activation, % at 7 µM | 0.9% of 370,000 active;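 active = activation above the mean of all tested compounds plus 3 SD, computed per campaign excluding outliers beyond control limits, cut at about 13% in these data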
Tn7 DDE FP: disrupts Tn7 cyclic peptide binding to fibrin D-Dimer-E complex; P02675; inhibition, % at 8.3 µM; 0.13% of 370,000 active; FP displacement of FITC-Tn7 peptide from fibrin DD(E); 0% = median of compound wells per plate; AID 720508;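 active = inhibition above the mean of compounds falling within the control limits plus 3 SD of them, cut at about 14% in these data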;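 note: 0% = plate median of compound wells and 100% = 10 µM Aha-Tn7 peptide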
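Assay system: human fibrin DD(E) protein / Input: 2 µM fibrin DD(E) / Benchmarks: high control of 10 µM Aha-Tn7 peptide / Measured by: fluorescence polarization of the labelled Tn7 tracer / Medium: Tris buffer with calcium and detergent, pH 7.8 / Timing: 10 min compound pre-incubation, 3 h probe incubation at room temperature / Repeats: one replicate per compound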
PLCb3 inh: blocks human PLC-beta3 enzyme activity | Q01970 | Purified PLC-beta3, fluorogenic substrate, fluorescence | inhibition, % at 12.2 µM | 0.18% of 370,000 active; in the data active = inhibition above about 11%;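 note: 0% = median of compound wells on plate and 100% = full blocker control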
PLCg1 inh: inhibitors of human phospholipase C gamma1; P19174; inhibition, % at 12.2 µM; AID 720700; 0.84% of 370,000 active; purified PLC-gamma1, fluorogenic substrate, fluorescence; in the data active = inhibition above about 9.5%
NRP1-CendR mod: NRP-1/CendR interaction modulation; O14786; FAM-RPARPAR peptide binding to NRP-1, fluorescence polarization; inhibition, % at 25 µM; 0.85% of 360,000 active;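 active = inhibition or corrected inhibition above about 18%, plus a signal ratio from 0.5 to 1.5, limit read from the data, passing the limit was not always enough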
DDE Tn6 FP inh: DD(E)-Tn6 binding inhibition, primary FP screen | AID 720509 | 0.21% of 370,000 active | P02675 | Fibrin DD(E) TRITC-Tn6 fluorescence polarization displacement | inhibition, % at 8.3 µM;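 active = inhibition above a per-campaign cutoff: mean of compounds within control limits plus 3 SD, cut at about 15% in these data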;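 note: 0% = median of all compound wells on the plate and 100% = blocking peptide control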
* marks the source's active call; other numbers are inactive results; i = inactive; . = not tested or not shown.

SMILES	KLK7 zymogen act	Tn7 DDE FP	PLCb3 inh	PLCg1 inh	NRP1-CendR mod	DDE Tn6 FP inh
O=C(NC1CC1)C1=C[C@@H](c2ccc3c(c2)OCO3)C[C@@H](OCCCCO)O1	1	2	-8	-5	28*	3
COC(=O)[C@]12C[C@H](CC(=O)N3CCN(C(=O)C4CC4)CC3)C(=O)N(CCC3=CCCCC3)C1=C[C@H](C1CCCC1)O[C@@H]2C	0	-5	-4	-2	.	-6
Cn1cc(/C=C2\SC(=O)NC2=S)c2ccccc21	0	16*	-6	-3	-1	-1
NNC(=O)c1ccc(N2CCCCCC2)c([N+](=O)[O-])c1	0	-5	-2	4	31*	3
O=C(CSc1ccc([N+](=O)[O-])cc1)NCC1CCCCC1	0	-3	2	1	26*	4
Cc1cccc(NC(=O)c2cccc(C(=O)Nc3cccc(C)n3)c2)n1	0	4	-3	-1	0	-8
COCCCNC(=O)c1ccc2c(c1)NC(=O)C(C)(C)O2	0	1	4	1	.	5
Cn1cccc1C(=O)NC(=O)COC(=O)CC12CC3CC(CC(Br)(C3)C1)C2	0	4	-9	-9	-7	3
O=C(c1ccc(S(=O)(=O)Cc2ccccc2Cl)c([N+](=O)[O-])c1)N1CCOCC1	1	2	2	1	17*	0
CCCCCC(=O)Nc1nc2ccccc2[nH]1	0	-4	2	-3	-10	6
Cc1cc(C(=O)COC(=O)Cn2c(C(F)(F)F)nc3ccccc32)c(C)n1Cc1ccco1	0	5	-2	-1	20*	-3
N=c1c(C(=O)NC2CCCCC2)cc2c(=O)n3ccccc3nc2n1Cc1cccnc1	9	-3	-432	-307	-11	2
CC(=O)Nc1ccc(S(=O)(=O)N(CCCN2CCOCC2)Cc2cccs2)cc1	0	4	2	0	6	9
COc1ccc(C(=O)c2no[n+]([O-])c2C(=O)c2ccc(OC)cc2)cc1	0	0	-4	-3	-14	4
COc1ccc(OC)c(CN2C(=O)CSCC2(C)C(=O)NCc2ccccc2)c1 (stereo unspecified)	-1	-2	12*	3	-5	-1
Cc1ccc(-n2nc3ccc(N)cc3n2)cc1	35*	-5	i	i	-10	-8
O=C(Cn1c(=O)c2cccn2c2cccnc21)NCCCN1CCN(c2ccccc2)CC1	.	4	7	4	.	-5
N#CC(C#N)=Cc1cc2ccccc2nc1N1CCCCC1	-1	-4	-28	-27	33*	0
COC(=O)C[C@@H]1CC[C@H]2[C@@H](COc3ccc(NC(=O)Nc4ccccc4Cl)cc3C(=O)N2C)O1	0	6	-1	-1	.	-3
CC1(C)O[C@@H]2[C@H](O1)[C@@H](CO)O[C@H]2n1cnc2c(=O)[nH]cnc21	0	3	6	6	26*	-2
O=C(Nc1ccc(Cl)cc1)OC1CCC12CCC(c1ccccc1)CC2 (stereo unspecified)	0	5	2	0	.	-4
Cc1csc(SCC(=O)NCc2ccc3c(c2)OCO3)n1	-1	2	1	0	-4	6
c1ccc(-c2nc(C3CCCCC3)c3sccc3n2)cc1	0	-2	1	2	28*	1
COc1ccc(S(=O)(=O)N2CCOCC2)cc1NC(=O)COC(=O)C1COc2ccccc2O1 (stereo unspecified)	-1	0	-1	0	28*	0
COc1ccc(-c2[nH]ncc2CN(C)CCc2c(C)n[nH]c2C)c(F)c1	0	3	8	3	26*	3
CCCCn1nc2cc(C(=O)NCc3ccc(OC(F)(F)F)cc3)ccc2c1OC	-13	0	-403	-237	27*	-6

High-throughput results (PubChem BioAssay)
